ChEMBL document CHEMBL2417386, “Novel conjugated quinoline-indoles compromise Plasmodium falciparum mitochondrial function and show promising antimalarial activity” (J Med Chem, 2013)

Key:
Plasmodium falciparum [1] = experiment: Resistant index, ratio of IC50 for Plasmodium falciparum K1 to IC50 for Plasmodium falciparum 3D7; type: functional
Procedure, shortened: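 Ratio of K1 to 3D7 IC50 values. Each IC50 comes from a 48 h drug exposure of the P. falciparum strain, with growth read by SYBR Green-I fluorescence. Where spread is given, it is the standard deviation of three individual experiments.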

Plasmodium falciparum [2] = experiment: Antimalarial activity against Plasmodium falciparum 3D7 infected in RBC assessed as growth inhibition after 48 hrs by SYBR Green-I fluorescence assay; type: functional, organism-based; conditions: 3D7, 48 h
Procedure, shortened: (§1)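 Parasite-infected red cells exposed to compound for 48 h; growth read by SYBR Green-I fluorescence; IC50 derived. Where a ± is given, it is the standard deviation of three individual experiments.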

[3] = Selectivity index, ratio of IC50 for HEK293 cells to IC50 for Plasmodium falciparum 3D7 after 72 hrs; type: toxicity, cell-based; conditions: human, read-out: Ratio IC50
Procedure, shortened: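 Parasite (3D7) viability assay and HEK293 viability assay, each with a 72 h exposure. Index taken as the ratio of the IC50 values, HEK293 over 3D7.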

Plasmodium falciparum [4] = experiment: Antimalarial activity against Plasmodium falciparum K1 infected in RBC assessed as growth inhibition after 48 hrs by SYBR Green-I fluorescence assay; type: functional, organism-based; conditions: K1, 48 h; procedure, shortened: as §1
[5] = Inhibition of beta-hematin formation after 24 hrs by spectrophotometric analysis in presence of nonidet P40; type: functional
Plasmodium falciparum [6] = experiment: Gametocytocidal activity against synchronous stage 1 to 3 of transgenic Plasmodium falciparum NF54 gametocyte harboring pfs16 promoter assessed as parasite viability after 72 hrs by luciferase reporter gene assay; type: functional, organism-based; conditions: NF54, 72 h
Plasmodium falciparum [7] = experiment: Antimalarial activity against mid to late trophozoite stage of Plasmodium falciparum 3D7 infected in RBC assessed as abnormal mitochondria at 15 uM after 0.5 hrs by MitoTracker Red CMXRos-based fluorescence microscopic analysis relative to untreated control; type: functional
Plasmodium falciparum [8] = experiment: Antimalarial activity against trophozoite stage of Plasmodium falciparum 3D7 infected in RBC assessed as growth inhibition after 5 hrs by SYBR Green-I fluorescence assay; type: functional, organism-based; conditions: 3D7, 5 h
Procedure, shortened: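 Trophozoite-stage parasites pulsed with compound for 5 h. Drug then washed out and parasites cultured a further 43 h before survival was assessed.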

Plasmodium falciparum [9] = experiment: Antimalarial activity against mid to late trophozoite stage of Plasmodium falciparum 3D7 infected in RBC assessed as nonviable parasite at 3 uM after 0.5 hrs by SYTO 61 staining-based flow cytometric analysis relative to untreated control; type: functional
Plasmodium falciparum [10] = experiment: Ratio of IC50 for trophozoite stage of Plasmodium falciparum 3D7 infected in RBC after 5 hrs in presence of 5 uM ALLN to IC50 for trophozoite stage of Plasmodium falciparum 3D7 infected in RBC after 5 hrs in absence of ALLN; type: functional
Procedure, shortened: (§2)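 Trophozoite-stage parasites pulsed 5 h with compound, with or without ALLN (0.2 or 5 μM). Drug and ALLN then removed; culture continued a further 43 h before survival was assessed. Antagonism expressed as the ratio of IC50 with ALLN to IC50 without ALLN.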

Plasmodium falciparum [11] = experiment: Antimalarial activity against mid to late trophozoite stage of Plasmodium falciparum 3D7 infected in RBC assessed as nonviable parasite at 0.6 uM after 0.5 hrs by SYTO 61 staining-based flow cytometric analysis relative to untreated control; type: functional
Plasmodium falciparum [12] = experiment: Gametocytocidal activity against synchronous stage 4 to 5 of transgenic Plasmodium falciparum NF54 gametocyte harboring pfs16 promoter assessed as parasite viability after 72 hrs by MitoTracker Red CMXRos-based assay; type: functional, organism-based; conditions: NF54, 72 h
Plasmodium falciparum [13] = experiment: Ratio of IC50 for trophozoite stage of Plasmodium falciparum 3D7 infected in RBC after 5 hrs in presence of 0.2 uM ALLN to IC50 for trophozoite stage of Plasmodium falciparum 3D7 infected in RBC after 5 hrs in absence of ALLN; type: functional; procedure, shortened: as §2
Plasmodium falciparum [14] = experiment: Antimalarial activity against mid to late trophozoite stage of Plasmodium falciparum 3D7 infected in RBC assessed as nonviable parasite at 15 uM after 0.5 hrs by SYTO 61 staining-based flow cytometric analysis relative to untreated control; type: functional
Plasmodium falciparum [15] = experiment: Ratio of IC50 for trophozoite stage of Plasmodium falciparum 3D7 infected in RBC after 5 hrs to IC50 for Plasmodium falciparum 3D7 infected in RBC after 48 hrs; type: functional
Plasmodium falciparum [16] = experiment: Antimalarial activity against mid to late trophozoite stage of Plasmodium falciparum 3D7 infected in RBC assessed as abnormal mitochondria at 3 uM after 0.5 hrs by MitoTracker Red CMXRos-based fluorescence microscopic analysis relative to untreated control; type: functional
Plasmodium falciparum [17] = experiment: Antimalarial activity against mid to late trophozoite stage of Plasmodium falciparum 3D7 infected in RBC assessed as abnormal mitochondria at 0.6 uM after 0.5 hrs by MitoTracker Red CMXRos-based fluorescence microscopic analysis relative to untreated control; type: functional
Plasmodium falciparum [18] = experiment: Gametocytocidal activity against asexual stage of transgenic Plasmodium falciparum NF54 gametocyte harboring pfs16 promoter assessed as parasite viability after 72 hrs by luciferase reporter gene assay; type: functional, organism-based; conditions: NF54, 72 h
Plasmodium falciparum [19] = experiment: Antimalarial activity against mid to late trophozoite stage of Plasmodium falciparum 3D7 infected in RBC assessed as nonviable parasite at 1.7 uM after 0.5 hrs by SYTO 61 staining-based flow cytometric analysis relative to untreated control; type: functional
Plasmodium falciparum [20] = experiment: Antimalarial activity against mid to late trophozoite stage of Plasmodium falciparum 3D7 infected in RBC assessed as abnormal mitochondria at 0.56 uM after 0.5 hrs by MitoTracker Red CMXRos-based fluorescence microscopic analysis relative to untreated control; type: functional
Plasmodium falciparum [21] = experiment: Antimalarial activity against mid to late trophozoite stage of Plasmodium falciparum 3D7 infected in RBC assessed as abnormal mitochondria at 1.7 uM after 0.5 hrs by MitoTracker Red CMXRos-based fluorescence microscopic analysis relative to untreated control; type: functional
Plasmodium falciparum [22] = experiment: Antimalarial activity against mid to late trophozoite stage of Plasmodium falciparum 3D7 infected in RBC assessed as nonviable parasite at 0.56 uM after 0.5 hrs by SYTO 61 staining-based flow cytometric analysis relative to untreated control; type: functional
Plasmodium falciparum [23] = experiment: Antimalarial activity against mid to late trophozoite stage of Plasmodium falciparum 3D7 infected in RBC assessed as nonviable parasite at 5 uM after 0.5 hrs by SYTO 61 staining-based flow cytometric analysis relative to untreated control; type: functional
Plasmodium falciparum [24] = experiment: Antimalarial activity against mid to late trophozoite stage of Plasmodium falciparum 3D7 infected in RBC assessed as abnormal mitochondria at 5 uM after 0.5 hrs by MitoTracker Red CMXRos-based fluorescence microscopic analysis relative to untreated control; type: functional
Plasmodium falciparum [25] = experiment: Antimalarial activity against mid to late trophozoite stage of Plasmodium falciparum 3D7 infected in RBC assessed as abnormal mitochondria at 0.001 uM after 0.5 hrs by MitoTracker Red CMXRos-based fluorescence microscopic analysis relative to untreated control; type: functional
Plasmodium falciparum [26] = experiment: Antimalarial activity against mid to late trophozoite stage of Plasmodium falciparum 3D7 infected in RBC assessed as nonviable parasite at 0.0002 uM after 0.5 hrs by SYTO 61 staining-based flow cytometric analysis relative to untreated control; type: functional
Plasmodium falciparum [27] = experiment: Antimalarial activity against mid to late trophozoite stage of Plasmodium falciparum 3D7 infected in RBC assessed as abnormal mitochondria at 0.0002 uM after 0.5 hrs by MitoTracker Red CMXRos-based fluorescence microscopic analysis relative to untreated control; type: functional
Plasmodium falciparum [28] = experiment: Antimalarial activity against mid to late trophozoite stage of Plasmodium falciparum 3D7 infected in RBC assessed as nonviable parasite at 0.001 uM after 0.5 hrs by SYTO 61 staining-based flow cytometric analysis relative to untreated control; type: functional
Plasmodium falciparum [29] = experiment: Antimalarial activity against mid to late trophozoite stage of Plasmodium falciparum 3D7 infected in RBC assessed as abnormal mitochondria at 20 uM after 0.5 hrs by MitoTracker Red CMXRos-based fluorescence microscopic analysis relative to untreated control; type: functional

Row | Compound | Ratio IC50 (Plasmodium falciparum [1]) | IC50 (Plasmodium falciparum [2]) | selectivity ratio at 72 h [3] | IC50 (Plasmodium falciparum [4]) | IC50 [5] | IC50 (Plasmodium falciparum [8]) | Ratio IC50 (Plasmodium falciparum [10]) | Ratio IC50 (Plasmodium falciparum [13]) | Ratio IC50 (Plasmodium falciparum [15]) | other results
1 | Nc1cc(/C=C/c2n[nH]c3ccccc23)nc2ccccc12 | 2 | 0.14 µM | 164 | 0.4 µM | – | – | – | – | – | –
2 | C[n+]1c(/C=C/c2c[nH]c3ncccc23)cc(N)c2ccccc21.[I-] | 0.3 | 0.4 µM | 4 | 0.25 µM | – | – | – | – | – | –
3 | C[n+]1c(/C=C/c2c[nH]c3ccccc23)cc(N)c2ccc(Cl)cc21 | – | 0.4 µM | 2 | 0.19 µM | 300 µM | – | – | – | – | –
4 | CNc1cc(/C=C/c2c(C)[nH]c3ccccc23)[n+](C)c2ccccc12 | – | 1.4 µM | 16 | 1.6 µM | – | – | – | – | – | –
5 | C[n+]1c(/C=C/c2c[nH]c3ccccc23)cc(N)c2ccccc21.[I-] | 0.6 | 0.2 µM | 35 | 0.12 µM | 1400 µM | 1 µM | 3 | 1.5 | 5 | IC50 (Plasmodium falciparum [6]): 0.3 µM; Activity (Plasmodium falciparum [7]): 100%; Activity (Plasmodium falciparum [9]): 73%; Activity (Plasmodium falciparum [11]): 8%; IC50 (Plasmodium falciparum [12]): 4 µM; Activity (Plasmodium falciparum [14]): 81%; Activity (Plasmodium falciparum [16]): 91%; Activity (Plasmodium falciparum [17]): 18%; IC50 (Plasmodium falciparum [18]): 0.1 µM
6 | C[C@H]1[C@H](OC(=O)CCC(=O)O)O[C@@H]2O[C@@]3(C)CC[C@H]4[C@H](C)CC[C@@H]1[C@@]24OO3 [ARTESUNATE] | – | – | – | – | – | – | – | – | – | IC50 (Plasmodium falciparum [12]): 0.008 µM
7 | CCN(CC)CCCC(C)Nc1cc(/C=C/c2c[nH]c3ccccc23)nc2ccccc12 (stereo not given) | 3 | 0.1 µM | 87 | 0.33 µM | 1100 µM | 0.17 µM | 2.6 | 1.6 | 1.7 | –
8 | Cc1[nH]c2ccccc2c1/C=C/c1cc(N)c2ccccc2[n+]1C.[I-] | 1.3 | 0.17 µM | 18 | 0.23 µM | 220 µM | 0.73 µM | 1.7 | 1 | 4.3 | IC50 (Plasmodium falciparum [6]): 0.35 µM; Activity (Plasmodium falciparum [7]): 99%; Activity (Plasmodium falciparum [19]): 42%; Activity (Plasmodium falciparum [20]): 43%; Activity (Plasmodium falciparum [21]): 86%; IC50 (Plasmodium falciparum [12]): 1.9 µM; Activity (Plasmodium falciparum [22]): 18%; Activity (Plasmodium falciparum [23]): 66%; Activity (Plasmodium falciparum [14]): 86%; Activity (Plasmodium falciparum [24]): 97%
9 | CCCC[n+]1c(/C=C/c2c[nH]c3ccccc23)cc(N)c2ccccc21 | – | 0.45 µM | 4 | 0.44 µM | – | – | – | – | – | –
10 | CC1(C)N=C(N)N=C(N)N1OCCCOc1cc(Cl)c(Cl)cc1Cl | – | 0.00046 µM | – | – | – | 0.0004 µM | 0.7 | 0.7 | 0.9 | Activity (Plasmodium falciparum [25]): 3%; Activity (Plasmodium falciparum [26]): 40%; Activity (Plasmodium falciparum [27]): 3%; Activity (Plasmodium falciparum [28]): 73%
11 | N#CC(C#N)=NNc1cccc(Cl)c1 [CARBONYL CYANIDE M-CHLOROPHENYLHYDRAZONE] | – | – | – | – | – | – | – | – | – | Activity (Plasmodium falciparum [29]): 74%
12 | CN(C)c1ccc2nc3ccc(N(C)C)cc3[s+]c2c1.[Cl-] [METHYLENE BLUE ANHYDROUS] | – | 0.02 µM | – | 0.008 µM | – | 0.03 µM | 3.2 | 2.1 | 1.5 | –
13 | C[n+]1c(/C=C/c2c[nH]c3cc(F)ccc23)cc(N)c2ccccc21.[I-] | 0.3 | 0.29 µM | 4 | 0.14 µM | – | – | – | – | – | –
14 | Nc1cc(CCc2c[nH]c3ccccc23)nc2ccccc12 | – | 0.9 µM | 67 | 2.2 µM | – | – | – | – | – | –
15 | C[n+]1c(/C=C/c2n[nH]c3ccccc23)cc(N)c2ccccc21.[I-] | 0.3 | 0.7 µM | 107 | 0.23 µM | 1500 µM | – | – | – | – | –
16 | Cc1cc(N)c2ccccc2[n+]1C | – | > 4 µM | – | > 5 µM | – | – | – | – | – | –
